From ChEMBL document CHEMBL3244368, “[3-(1,4-Cyclohexadienyl)-L-alanine,8-lysine]vasopressin: synthesis and some pharmacological properties” (J Med Chem, 1979)
Starred links: 1 amine or outer side, 2 acyl side, 3 side chain; linkers in the order of their positions; H or OH if unused. Non-standard residues stand in square brackets, D forms with d. Residues, ends and D or L forms follow the SMILES beside them. *: point of attachment. X1 = O=C([C@H](CC1=CCC=CC1)N[*:1])[*:2]; Tos = Cc1ccc(S(=O)(=O)*)cc1; Cbz = O=C(OCc1ccccc1)*; Bn = c1ccc(C*)cc1

Columns and labels:
[1] = Stability of the compound in potassium phosphate buffer at pH 7 assessed as hydrolysis by measuring DiHPe level in presence of alpha-amylase preparation
[2] = Stability of the compound in 0.2 M potassium phosphate buffer at pH 7.7 assessed as hydrolysis by measuring Tyr level in presence of alpha-amylase preparation; assay type: ADME
[3] = Stability of the compound in 0.2 M potassium phosphate buffer at […] assessed as hydrolysis by measuring Tyr level in presence of alpha-amylase preparation and cyclohexadiene; assay type: ADME
Outline: (§1)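 Aspergillus oryzae α-amylase preparation, 1 mg per 0.9 µmol peptide, in potassium phosphate buffer pH 7, with 1,4-cyclohexadiene (10 µL) and toluene, under N2, 37 °C, 17 h. Adjusted to pH 2.2 for amino acid analysis. Phe from a control of constituent amino acids plus enzyme subtracted to give Phe in residue 3.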

[4] = Stability of the compound in 0.2 M potassium phosphate buffer at pH 7.7 assessed as hydrolysis by measuring Asn/Gln level in presence of alpha-amylase preparation; assay type: ADME
[5] = Stability of the compound in potassium phosphate buffer at pH 7 assessed as hydrolysis by measuring Phe level in presence of alpha-amylase preparation and cyclohexadiene
[6] = Stability of the compound in potassium phosphate buffer at pH 7 assessed as hydrolysis by measuring DiHPe level in presence of alpha-amylase preparation and cyclohexadiene
[7] = Stability of the compound in potassium phosphate buffer at pH 7 assessed as hydrolysis by measuring Phe level in presence of alpha-amylase preparation
[8] = Stability of the compound in 0.2 M potassium phosphate buffer at pH 7.7 assessed as hydrolysis by measuring Gly level in presence of alpha-amylase preparation; assay type: ADME
[9] = Stability of the compound in 0.2 M potassium phosphate buffer at pH 7.7 assessed as hydrolysis by measuring Ile/Phe + DiHPe level in presence of pronase; assay type: ADME
Outline: (§2)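 Pronase digest in 0.2 M potassium phosphate buffer, pH 7.7, substrate:enzyme 5:1. Half the enzyme added at start and half after 18 h at 37 °C, then incubated 4 h more. Released amino acids quantified by amino acid analysis.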

[10] = Stability of the compound in 0.2 M potassium phosphate buffer at pH 7.7 assessed as hydrolysis by measuring Ile/Phe + DiHPe level in presence of alpha-amylase preparation; assay type: ADME
[11] = Stability of the compound in 0.2 M potassium phosphate buffer at pH 7.7 assessed as hydrolysis by measuring Leu/Lys level in presence of alpha-amylase preparation; assay type: ADME
[12] = Stability of the compound in 0.2 M potassium phosphate buffer at pH 7.7 assessed as hydrolysis by measuring Asn/Gln level in presence of pronase; assay type: ADME
Outline: as §2

[13] = Stability of the compound in 0.2 M potassium phosphate buffer at pH 7.7 assessed as hydrolysis by measuring Gly level in presence of pronase; assay type: ADME
Outline: as §2

[14] = Stability of the compound in 0.2 M potassium phosphate buffer at pH 7.7 assessed as hydrolysis by measuring Tyr level in presence of pronase; assay type: ADME
Outline: as §2

[15] = Stability of the compound in 0.2 M potassium phosphate buffer at pH 7.7 assessed as hydrolysis by measuring Leu/Lys level in presence of pronase; assay type: ADME
Outline: as §2

[16] = Stability of the compound in […] assessed as hydrolysis by measuring Asn/Gln level in presence of alpha-amylase preparation and cyclohexadiene; assay type: ADME; settings: buffer
Outline: as §1

[17] = Stability of the compound in 0.2 M potassium phosphate buffer at pH 7.7 assessed as hydrolysis by measuring Leu/Lys level in presence of papain and aminopeptidase M; assay type: ADME
Outline: (§3)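 Papain digest in 0.5 M ammonium acetate, pH 5.3, with 0.15% mercaptoethanol, substrate:enzyme 20:1, 6 h at 37 °C. Acidified, clarified and lyophilized, then aminopeptidase M digest in 0.2 M potassium phosphate, pH 7.7, substrate:enzyme 1:1.5, 3 h at 37 °C. Amino acid analysis.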

[18] = Stability of the compound in 0.2 M potassium phosphate buffer at pH 7.7 assessed as hydrolysis by measuring Gly level in presence of pronase and aminopeptidase M; assay type: ADME
Outline: (§4)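 Pronase digest in 0.2 M potassium phosphate, pH 7.7, substrate:enzyme 5:1, 37 °C, enzyme split over 18 h + 4 h. Digest acidified, clarified and lyophilized, then treated with aminopeptidase M (0.2 M potassium phosphate, pH 7.7, substrate:enzyme 1:1.5, 3 h, 37 °C). Amino acid analysis.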

[19] = Stability of the compound in 0.2 M potassium phosphate buffer at pH 7.7 assessed as hydrolysis by measuring Leu/Lys level in presence of alpha-amylase preparation and aminopeptidase M; assay type: ADME
[20] = Stability of the compound in 0.2 M potassium phosphate buffer at pH 7.7 assessed as hydrolysis by measuring Gly level in presence of papain and aminopeptidase M; assay type: ADME
Outline: as §3

[21] = Stability of the compound in 0.2 M potassium phosphate buffer at pH 7.7 assessed as hydrolysis by measuring Leu/Lys level in presence of pronase and aminopeptidase M; assay type: ADME
Outline: as §4

[22] = Stability of the compound in 0.2 M potassium phosphate buffer at pH 7.7 assessed as hydrolysis by measuring Tyr level in presence of papain and aminopeptidase M; assay type: ADME
Outline: as §3

[23] = Stability of the compound in 0.2 M potassium phosphate buffer at pH 7.7 assessed as hydrolysis by measuring Gly level in presence of alpha-amylase preparation and aminopeptidase M; assay type: ADME
[24] = Stability of the compound in 0.2 M potassium phosphate buffer at pH 7.7 assessed as hydrolysis by measuring Asn/Gln level in presence of alpha-amylase preparation and aminopeptidase M; assay type: ADME
[25] = Stability of the compound in 0.2 M potassium phosphate buffer at pH 7.7 assessed as hydrolysis by measuring Ile/Phe + DiHPe level in presence of alpha-amylase preparation and aminopeptidase M; assay type: ADME
[26] = Stability of the compound in […] assessed as hydrolysis by measuring Leu/Lys level in presence of alpha-amylase preparation and cyclohexadiene; assay type: ADME; settings: buffer
Outline: as §1

[27] = Stability of the compound in 0.2 M potassium phosphate buffer at pH 7.7 assessed as hydrolysis by measuring Asn/Gln level in presence of papain and aminopeptidase M; assay type: ADME
Outline: as §3

[28] = Stability of the compound in 0.2 M potassium phosphate buffer at pH 7.7 assessed as hydrolysis by measuring Ile/Phe + DiHPe level in presence of papain and aminopeptidase M; assay type: ADME
Outline: as §3

[29] = Stability of the compound in […] potassium phosphate buffer at […] assessed as hydrolysis by measuring Ile/Phe + DiHPe level in presence of alpha-amylase preparation and cyclohexadiene; assay type: ADME
Outline: as §1

[30] = Stability of the compound in 0.2 M potassium phosphate buffer at pH 7.7 assessed as hydrolysis by measuring Ile/Phe + DiHPe level in presence of pronase and aminopeptidase M; assay type: ADME
Outline: as §4

[31] = Stability of the compound in 0.2 M potassium phosphate buffer at […] assessed as hydrolysis by measuring Gly level in presence of alpha-amylase preparation and cyclohexadiene; assay type: ADME
Outline: as §1

[32] = Stability of the compound in 0.2 M potassium phosphate buffer at pH 7.7 assessed as hydrolysis by measuring Asn/Gln level in presence of pronase and aminopeptidase M; assay type: ADME
Outline: as §4

[33] = Stability of the compound in 0.2 M potassium phosphate buffer at pH 7.7 assessed as hydrolysis by measuring Tyr level in presence of alpha-amylase preparation and aminopeptidase M; assay type: ADME

Drug degradation [2] [mol%]	Drug degradation [3] [mol%]	Drug degradation [4] [mol%]	Drug degradation [8] [mol%]	Drug degradation [9] [mol%]	Drug degradation [10] [mol%]	Drug degradation [11] [mol%]	Drug degradation [12] [mol%]	Drug degradation [13] [mol%]	Drug degradation [15] [mol%]	SMILES	further results
77	73	67	18	–	–	–	–	–	–	Cc1ccc(S(=O)(=O)NCCCC[C@H](NC(=O)[C@@H]2CCCN2C(=O)[C@H](CSCc2ccccc2)NC(=O)[C@H](CC(N)=O)NC(=O)[C@H](CCC(N)=O)NC(=O)[C@H](CC2=CCC=CC2)NC(=O)[C@H](Cc2ccc(OCc3ccccc3)cc2)NC(=O)[C@H](CSCc2ccccc2)NC(=O)OCc2ccccc2)C(=O)NCC(N)=O)cc1 (Cbz-C(Bn)Y(Bn)[X1]QNC(Bn)PK(Tos)G-NH2)	Drug degradation [1]: 57.6 mol%; Drug degradation [5]: 4.4 mol%; Drug degradation [6]: 52.4 mol%; Drug degradation [7]: 3.9 mol%
63	–	110	63	54	72	77	76	36	60	CC[C@H](C)[C@@H]1NC(=O)[C@H](Cc2ccc(O)cc2)NC(=O)[C@@H](N)CSSC[C@@H](C(=O)N2CCC[C@H]2C(=O)N[C@@H](CC(C)C)C(=O)NCC(N)=O)NC(=O)[C@H](CC(N)=O)NC(=O)[C@H](CCC(N)=O)NC1=O [OXYTOCIN]	Drug degradation [14]: 70 mol%
26	23	72	50	38	75	72	86	44	46	CC[C@H](C)[C@H](NC(=O)[C@H](Cc1ccc(O)cc1)NC(=O)[C@@H](N)CS(=O)(=O)O)C(=O)N[C@@H](CCC(N)=O)C(=O)N[C@@H](CC(N)=O)C(=O)N[C@@H](CS(=O)(=O)O)C(=O)N1CCC[C@H]1C(=O)N[C@@H](CC(C)C)C(=O)NCC(N)=O	Drug degradation [16]: 86 mol%; Drug degradation [17]: 14 mol%; Drug degradation [18]: 54 mol%; Drug degradation [19]: 85 mol%; Drug degradation [20]: 13 mol%; Drug degradation [21]: 65 mol%; Drug degradation [22]: 30 mol%; Drug degradation [23]: 60 mol%; Drug degradation [24]: 90 mol%; Drug degradation [25]: 82 mol%; Drug degradation [26]: 57 mol%; Drug degradation [27]: 14 mol%; Drug degradation [28]: 13 mol%; Drug degradation [29]: 51 mol%; Drug degradation [30]: 65 mol%; Drug degradation [31]: 38 mol%; Drug degradation [32]: 124 mol%; Drug degradation [33]: 35 mol%
